# Experimental data taken from PubChem BioAssay AID624104 (Broad Institute, 2012).
# Calls of active or inactive are those of the source.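 Rule for the calls: active = fitted curve reaches a 35% growth drop -35 below twice the top tested dose; inactive = activity in the wrong direction, or the rest.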
# Tested on: not listed separately
# Assay: mexAB-oprM mutant growth inhibition with EDDHA – PAK mexAB-OprM pump mutant, OD600, dry powder, set 2, dose response (AID 624104)
# Conditions: P. aeruginosa PAK mexAB-oprM, EDDHA, OD600 growth, 28 h; at 100 µM (top of the series)
# How it was run: (§1)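 System: diluted overnight bacterial culture; buffer or medium: succinate M9 medium, pH 7.0, containing 2 µM EDDHA; compound: series, final 15 nM to 100 µM; incubation: 28 h compound exposure at 30 °C, humidified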
row,SMILES,"activity change, negative = growth inhibition"
1,Clc1ccc(C(c2cccc(Cl)n2)c2nn[nH]n2)cc1 (configuration not stated),11.2% (inactive)
2,COCCOCCC(C#N)c1ccc(Cl)cc1 (configuration not stated),-10% (inactive)
3,N#CC(c1ccc(C(F)(F)F)c(Cl)n1)c1ccccc1OC(F)(F)F (configuration not stated),-25.9% (inactive)
4,CN(C)CCCC(C#N)c1ccc(Cl)cc1 (configuration not stated),-0.114% (inactive)

# Tested on: P. aeruginosa PAK mexAB-oprM, EDDHA, OD600 growth, 28 h
# Assay: as above
# Conditions: not given
# How it was run: as §1
row,SMILES,AC35
1,CCCCC(C#N)c1ccc(F)cn1 (configuration not stated),18.7 µM
2,N#CC(c1cccc(C(F)(F)F)n1)c1ccc(Cl)cc1F (configuration not stated),2.45 µM
3,N#CC1c2ccc(Cl)cc2CCc2cccnc21 (configuration not stated),32.8 µM
4,CCCCC(C#N)c1ccc(Cl)cn1 (configuration not stated),42.3 µM
5,N#CC(c1cccc(Cl)n1)c1ccc(Cl)cc1F (configuration not stated),1.52 µM
6,N#CC(c1ccc(Cl)cc1)c1cccc(Cl)n1 (configuration not stated),1.97 µM
7,N#CC(c1ccc(F)cc1)c1cccc(Cl)n1 (configuration not stated),2.09 µM
8,COCCC(C#N)c1ccc(Cl)cc1 (configuration not stated),40.2 µM
9,CCCCC(C#N)c1ccc(F)cc1 (configuration not stated),33.5 µM
10,COCCC(C#N)c1ccc(F)cc1 (configuration not stated),28.3 µM
11,N#CC(c1ccc(Cl)cc1)c1ccccn1 (configuration not stated),5.72 µM
12,COCCOCCC(C#N)c1ccc(F)cc1 (configuration not stated),5.24 µM
13,N#CC(c1ccc(Cl)cc1)c1cccc(C(F)(F)F)n1 (configuration not stated),1.45 µM
14,N#CC(c1ccc(Cl)cc1)c1ncccc1Cl (configuration not stated),0.923 µM
15,CN(C)CCCC(C#N)c1ccc(F)cc1 (configuration not stated),6.4 µM
16,N#CC(c1ccc(F)cc1)c1cccc(C(F)(F)F)n1 (configuration not stated),0.839 µM
17,N#Cc1cccc(C(C#N)c2ccc(F)cc2)n1 (configuration not stated),8.88 µM
18,CCCCC(c1ccc(Cl)cc1)c1nn[nH]n1 (configuration not stated),25.2 µM
